Laboratory results reported in ChEMBL document CHEMBL1132354, “Novel antidiabetic and hypolipidemic agents. 5. Hydroxyl versus benzyloxy containing chroman derivatives” (J Med Chem, 1999).

Key:
Mus musculus [1] = assay: The compound was tested for percent reduction in plasma glucose after 6 days of treatment at 30 mg/kg/day in mice; assay type: functional
In short: (§1)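 Male C57BL/KsJ-db/db mice, 8 weeks old, chow ad libitum, grouped by similar starting plasma glucose (n = 4–6 per group). Dosed orally by gavage in 0.5% CMC vehicle (10 mL/kg) daily for 6 days. Retro-orbital blood taken 1 h post-dose on days 0 and 6. Plasma glucose and triglyceride measured with kits. % reduction = {1−[(TT/OT)/(TC/OC)]}×100 versus vehicle controls, mean ± SE.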

Mus musculus [2] = assay: The compound was tested for percent reduction in plasma triglyceride after 6 days of treatment at 30 mg/kg/day in mice; assay type: functional; in short: as §1
Mus musculus [3] = assay: The compound was tested for percent reduction in plasma triglyceride after 6 days of treatment at 30 mg/kg/day; assay type: functional; in short: as §1
Mus musculus [4] = assay: The compound was tested for percent reduction in plasma glucose after 6 days of treatment at a dose of 100 mg/kg/day (oral gavage) in mice; assay type: functional; in short: as §1
Mus musculus [5] = assay: The compound was tested for percent reduction in plasma glucose after 6 days of treatment at a dose of 200 mg/kg/day (oral gavage) in mice; assay type: functional; in short: as §1
[6] = The half life value in male wistar rat at 100 mg/kg, p.o. dose; assay type: ADME, organism-based; design: dose 100 mg/kg, route oral; settings: in vivo, po
In short: (§2)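 Wistar rats, 200–225 g, fasted 12 h with free access to water and fed 3 h after dosing. Single dose of 100 mg/kg p.o. given as a 0.5% CMC suspension. Retro-orbital blood, 0.4 mL, taken into heparinized tubes at several time points. Plasma drug measured by HPLC with fluorescence detection on a C18 column. Parameters from noncompartmental analysis, AUC by trapezoidal rule. Four rats per group, mean ± SD.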

[7] = The Cmax value in male wistar rat at 100 mg/kg, p.o. dose; assay type: ADME, organism-based; design: dose 100 mg/kg, route oral; settings: in vivo, po; in short: as §2
Rattus norvegicus [8] = assay: The AUC(0-t)value in male wistar rat at 100 mg/kg, p.o. dose; assay type: ADME, organism-based; design: dose 100 mg/kg, route oral; settings: in vivo, po; in short: as §2
[9] = The Tmax value in male wistar rat at 100 mg/kg, p.o. dose; assay type: ADME, organism-based; design: dose 100 mg/kg, route oral; settings: in vivo, po; in short: as §2
Rattus norvegicus [10] = assay: The AUC(0-infinitive) value in male wistar rat at 100 mg/kg, p.o. dose; assay type: ADME, organism-based; design: time infinity, dose 100 mg/kg, route oral; settings: in vivo, po; in short: as §2
[11] = The Kel value in male wistar rat at 100 mg/kg, p.o. dose; assay type: ADME, organism-based; design: dose 100 mg/kg, route oral; settings: in vivo, po; in short: as §2
Mus musculus [12] = assay: The compound was tested for percent reduction in plasma triglyceride after 6 days of treatment at a dose of 200 mg/kg/day (oral gavage) in mice; assay type: functional; in short: as §1
Mus musculus [13] = assay: The compound was tested for percent reduction in plasma glucose after 6 days of treatment at a dose of 100 mg/kg/day in mice; assay type: functional; in short: as §1
[14] = The Cmax value in female wistar rat at 100 mg/kg, p.o. dose; assay type: ADME, organism-based; design: dose 100 mg/kg, route oral; settings: in vivo, po; in short: as §2
Rattus norvegicus [15] = assay: (§3) The AUC(0-t)value in female wistar rat at 100 mg/kg, p.o. dose; assay type: ADME, organism-based; design: dose 100 mg/kg, route oral; settings: in vivo, po; in short: as §2
[16] = The Tmax value in female wistar rat at 100 mg/kg, p.o. dose; assay type: ADME, organism-based; design: dose 100 mg/kg, route oral; settings: in vivo, po; in short: as §2
[17] = The half life value in female wistar rat at 100 mg/kg, p.o. dose; assay type: ADME, organism-based; design: dose 100 mg/kg, route oral; settings: in vivo, po; in short: as §2
Rattus norvegicus [18] = assay: (§4) The AUC(0-infinitive) value in female wistar rat at 100 mg/kg, p.o. dose; assay type: ADME, organism-based; design: time infinity, dose 100 mg/kg, route oral; settings: in vivo, po; in short: as §2
[19] = The Kel value in female wistar rat at 100 mg/kg, p.o. dose; assay type: ADME, organism-based; design: dose 100 mg/kg, route oral; settings: in vivo, po; in short: as §2
Mus musculus [20] = assay: The compound was tested for percent reduction in plasma triglyceride after 6 days of treatment at a dose of 100 mg/kg/day (oral gavage) in mice; assay type: functional; in short: as §1
[21] = molecular target: T1, Peroxisome proliferator-activated receptor alpha (Homo sapiens) (UniProt Q07869); assay: Fold activation against Peroxisome proliferator activated receptor alpha (50 uM)
T1 sequence (whole entry): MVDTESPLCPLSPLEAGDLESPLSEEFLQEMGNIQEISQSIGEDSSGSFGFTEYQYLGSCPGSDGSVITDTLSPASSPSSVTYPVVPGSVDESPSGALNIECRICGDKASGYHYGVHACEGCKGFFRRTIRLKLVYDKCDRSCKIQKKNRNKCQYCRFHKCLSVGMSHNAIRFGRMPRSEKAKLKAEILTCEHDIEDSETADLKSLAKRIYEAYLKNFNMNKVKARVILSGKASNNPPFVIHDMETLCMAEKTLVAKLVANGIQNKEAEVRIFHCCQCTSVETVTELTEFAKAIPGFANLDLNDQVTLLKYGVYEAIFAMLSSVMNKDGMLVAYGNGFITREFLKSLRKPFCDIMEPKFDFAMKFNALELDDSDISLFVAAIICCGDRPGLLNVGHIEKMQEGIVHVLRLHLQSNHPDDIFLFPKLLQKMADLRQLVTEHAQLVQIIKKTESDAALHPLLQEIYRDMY
In short: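 GAL4 fusion of human PPARα LBD (aa 167–468) with a GAL4-response-element luciferase reporter, transiently transfected into HEK-293 cells. Cells kept in DMEM with 10% delipidated serum, seeded 43 h post-transfection, then treated at 50 μM. DMSO (1:1000) served as blank. Luciferase read as fold activation over untreated cells. Mean of three to four experiments.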

Rattus norvegicus [22] = assay: as §4; assay type: ADME, organism-based; design: time infinity, dose 100 mg/kg, route oral; unit not given here; settings: in vivo, po; in short: as §2
Rattus norvegicus [23] = assay: as §3; assay type: ADME, organism-based; design: dose 100 mg/kg, route oral; unit not given here; settings: in vivo, po; in short: as §2
Rattus norvegicus [24] = assay: The AUC(0-t)value in female wistar rat at 100 mg/kg, p.o. dose […]; assay type: ADME, organism-based; design: dose 100 mg/kg, route oral; settings: in vivo, po
Mus musculus [25] = assay: The compounds(21:4) were tested for percent reduction in plasma glucose after 6 days of treatment at 200 mg/kg/day(oral gavage) in mice; assay type: functional; in short: as §1
Mus musculus [26] = assay: The compounds(3:7) were tested for percent reduction in plasma glucose after 6 days of treatment at 200 mg/kg/day(oral gavage) in mice; assay type: functional; in short: as §1
Mus musculus [27] = assay: The compound was tested for percent reduction in plasma triglyceride after 6 days of treatment at 100 mg/kg/day in mice; assay type: functional; in short: as §1
Mus musculus [28] = assay: The compound was tested for percent reduction in plasma triglyceride after 6 days of treatment at a dose of 100 mg/kg/day in mice; assay type: functional; in short: as §1

Compound: Cc1c(C)c2c(c(C)c1OCc1ccccc1)CCC(C)(CN1CCC[C@H]1COc1ccc(/C=C3\SC(=O)[N-]C3=O)cc1)O2.[Na+] (some centres not stated)
- Reduction (Mus musculus [1]): 8%
- Reduction (Mus musculus [2]): 58%

Compound: Cc1c(C)c2c(c(C)c1OCc1ccccc1)CCC(C)(CN1CCC[C@H]1COc1ccc(/C=C3\SC(=O)NC3=O)cc1)O2 (some centres not stated)
- Reduction (Mus musculus [1]): 41%
- Reduction (Mus musculus [3]): 26%
- Reduction (Mus musculus [4]): 68%

Compound: Cc1c(C)c2c(c(C)c1O)CCC(C)(COc1ccc(CC3SC(=O)NC3=O)cc1)O2 (configuration not stated) [TROGLITAZONE]
- Reduction (Mus musculus [5]): 24%
- half-life [6]: 3.9 h
- Cmax [7]: 770 ng/mL
- AUC (Rattus norvegicus [8]): 5.09 µg/h/mL
- Tmax [9]: 2 h
- AUC (Rattus norvegicus [10]): 5.68 µg/h/mL
- k el [11]: 5.28e-05 s⁻¹
- Reduction (Mus musculus [12]): 50%
- Reduction (Mus musculus [13]): 26%

Compound: Cc1c(C)c2c(c(C)c1OCc1ccccc1)CCC(C)(CN(C)CCOc1ccc(/C=C3\SC(=O)NC3=O)cc1)O2 (configuration not stated)
- Reduction (Mus musculus [5]): 45%
- Cmax [14]: 4120 ng/mL
- AUC (Rattus norvegicus [15]): 27.47 µg/h/mL
- Tmax [16]: 3.25 h
- half-life [17]: 4.87 h
- AUC (Rattus norvegicus [18]): 34.49 µg/h/mL
- k el [19]: 4.17e-05 s⁻¹

Compound: Cc1c(C)c2c(c(C)c1O)CCC(C)(COc1ccc(/C=C3\SC(=O)NC3=O)cc1)O2 (configuration not stated)
- Cmax [14]: 680 ng/mL
- Reduction (Mus musculus [4]): 62%
- Reduction (Mus musculus [20]): 26%
- Fold activation [21]: 0.58
- Tmax [16]: 1.75 h
- AUC (Rattus norvegicus [22]): 3.12
- half-life [17]: 2.82 h
- k el [19]: 6.94e-05 s⁻¹
- AUC (Rattus norvegicus [23]): 2.44

Compound: Cc1c(C)c2c(c(C)c1OCc1ccccc1)CCC(C)(CN1CCC[C@H]1COc1ccc(CC3SC(=O)[N-]C3=O)cc1)O2.[Na+] (some centres not stated)
- Reduction (Mus musculus [1]): 36%
- Reduction (Mus musculus [2]): 66%

Compound: Cc1c(C)c2c(c(C)c1O)CCC(C)(CN(C)CCOc1ccc(CC3SC(=O)NC3=O)cc1)O2 (configuration not stated)
- Reduction (Mus musculus [5]): 3%

Compound: Cc1c(C)c2c(c(C)c1O)CCC(C)(CN(C)CCOc1ccc(/C=C3\SC(=O)NC3=O)cc1)O2 (configuration not stated)
- AUC (Rattus norvegicus [24]): 44.2 µg/h/mL
- Reduction (Mus musculus [5]): 36%
- Cmax [14]: 9920 ng/mL
- Tmax [16]: 1.38 h
- AUC (Rattus norvegicus [18]): 44.94 µg/h/mL
- k el [19]: 0.000106 s⁻¹

Compound: Cc1c(C)c2c(c(C)c1OCc1ccccc1)CCC(C)(CN1CCC[C@@H](Oc3ccc(/C=C4\SC(=O)NC4=O)cc3)C1)O2.Cc1c(C)c2c(c(C)c1OCc1ccccc1)CCC(C)(CN1CCC[C@H]1COc1ccc(/C=C3\SC(=O)NC3=O)cc1)O2 (some centres not stated)
- Reduction (Mus musculus [25]): 52%
- Reduction (Mus musculus [26]): 53%

Compound: Cc1c(C)c2c(c(C)c1OCc1ccccc1)CCC(C)(CN1CCC[C@H]1COc1ccc(CC3SC(=O)NC3=O)cc1)O2.Cl (some centres not stated)
- Reduction (Mus musculus [1]): 12%

Compound: Cc1c(C)c2c(c(C)c1OCc1ccccc1)CCC(C)(CN1CCC[C@H]1COc1ccc(CC3SC(=O)NC3=O)cc1)O2 (some centres not stated)
- Reduction (Mus musculus [1]): 23%
- Reduction (Mus musculus [4]): 26%

Compound: Cc1c(C)c2c(c(C)c1OCc1ccccc1)CCC(C)(COc1ccc(/C=C3\SC(=O)NC3=O)cc1)O2 (configuration not stated)
- Cmax [14]: 1090 ng/mL
- Reduction (Mus musculus [4]): 39%
- Reduction (Mus musculus [20]): 38%
- Fold activation [21]: 0.67
- Tmax [16]: 4.33 h
- AUC (Rattus norvegicus [22]): 18.5
- half-life [17]: 10.4 h
- k el [19]: 1.94e-05 s⁻¹
- AUC (Rattus norvegicus [23]): 14.4

Compound: Cc1c(C)c2c(c(C)c1O)CCC(C)(CN1CCC[C@H]1COc1ccc(/C=C3\SC(=O)NC3=O)cc1)O2 (some centres not stated)
- Reduction (Mus musculus [27]): 36%
- Reduction (Mus musculus [4]): 37%

Compound: Cc1c(C)c2c(c(C)c1OCc1ccccc1)CCC(C)(CN1CCC[C@@H](Oc3ccc(/C=C4\SC(=O)NC4=O)cc3)C1)O2 (some centres not stated)
- Reduction (Mus musculus [27]): 24%
- Reduction (Mus musculus [4]): 5%

Compound: Cc1c(C)c2c(c(C)c1OCc1ccccc1)CCC(C)(COc1ccc(CC3SC(=O)NC3=O)cc1)O2 (configuration not stated)
- Cmax [14]: 1830 ng/mL
- half-life [6]: 5.78 h
- Cmax [7]: 2170 ng/mL
- Reduction (Mus musculus [28]): 34%
- Fold activation [21]: 1.79
- AUC (Rattus norvegicus [8]): 14.26 µg/h/mL
- Tmax [9]: 4.33 h
- Tmax [16]: 3.33 h
- AUC (Rattus norvegicus [22]): 29.76
- AUC (Rattus norvegicus [10]): 21.02 µg/h/mL
- k el [11]: 3.33e-05 s⁻¹
- half-life [17]: 9.27 h
- Reduction (Mus musculus [13]): 64%
- k el [19]: 2.22e-05 s⁻¹
- AUC (Rattus norvegicus [23]): 15.83
